Published values from different studies.
Protocols differ between the studies behind these lines.
Cell line: MDA-MB-231
Observed: cell growth or viability

For `CCCCCCCC(=O)NCC(=O)OC`, the inhibition was 10% (MTT; 10 µM; 48 h).
With `CCOc1c(OC)cc(CN2CCc3cc(O)c(OC)cc3C2)cc1OC` the GI50 was 0.3 µM (WST-1; 96 h).
`COc1cccc(-c2nc3ccc(C)cc3[nH]2)c1` has an IC50 of 15.6 µM (MTT; 48 h).
`COc1ccc(/C=C\c2cc(OC)c(OC)c(OC)c2)cc1O` gave a CC50 of 0.0037 µM (imaging; 72 h).
For `CCOc1cccc(CN2CCc3cc(OS(N)(=O)=O)c(OC)cc3C2)c1`, the GI50 was 0.65 µM (WST-1; 96 h).
`CCc1cc(CN2CCc3cc(O)c(OC)cc3C2)cc(CC)c1CC` has a GI50 of 26 µM (WST-1; 96 h).
`O=[N+]([O-])c1ccc(-c2nc3ccccc3[nH]2)cc1` gave an IC50 of 26.9 µM (MTT; 48 h).
With `N#CC(C(=O)Nc1cccc(C(F)(F)F)c1)=C1Sc2nc3ccc(S(=O)(=O)N4CCCC4)cc3nc2S1` the viability was 77.1% (MTT; 3.125 µM; 24 h).
For `COc1cccc2c1C(=O)c1c(O)c3c(c(O)c1C2=O)C[C@@](O)(C(=O)CO)C[C@@H]3O[C@H]1C[C@H](N)[C@H](O)[C@H](C)O1`, the IC90 was > 20 µM (MTT; 48 h).
`COc1cccc2c1C(=O)c1c(O)c3c(c(O)c1C2=O)C[C@@](O)(C(=O)CO)C[C@@H]3O[C@H]1C[C@H](N)[C@H](O)[C@H](C)O1` gave a viability of 52.6% (MTT; 3.125 µM; 24 h).
The IC50 of `Cc1ccc2nc(-c3ccc(Cl)cc3)n(Cc3ccccc3Cl)c2c1` is reported as 74.2 µM (MTT).
For `COc1cc2c(cc1O)CCN(Cc1cccc(OC(C)C)c1)C2`, the GI50 was 86 µM (WST-1; 96 h).
`Cc1ccc2nc(-c3ccc([N+](=O)[O-])cc3)n(Cc3ccc(Cl)cc3)c2c1` has an IC50 of 9.02 µM (MTT).
The GI50 of `COc1cc2c(cc1OS(N)(=O)=O)CCN(Cc1cccc(C#N)c1)C2` is reported as 4.7 µM (WST-1; 96 h).
`Clc1ccc(-c2nc3ccccc3[nH]2)c(Cl)c1` has an IC50 of 52.2 µM (MTT; 48 h).
`CCc1cc(CN2CCc3cc(OS(N)(=O)=O)c(OC)cc3C2)cc(CC)c1CC` gave a GI50 of 5.7 µM (WST-1; 96 h).
`C[C@]1(c2nc3c(C(N)=O)cccc3[nH]2)CCCN1` has an EC50 of > 10 µM (ATP luminescence; 7 days).
The IC50 of `CCOc1ccc(-c2nc3ccc(C)cc3[nH]2)cc1` is reported as 13.2 µM (MTT; 48 h).
The viability of `CCOC(=O)C(C(C)=O)=C1Sc2nc3ccc(S(=O)(=O)N4CCCC4)cc3nc2S1` is reported as 3.7% (MTT; 100 µM; 24 h).
For `CCc1cccc(CN2CCc3cc(OS(N)(=O)=O)c(OC)cc3C2)c1`, the GI50 was 8 µM (WST-1; 96 h).
`O=C1CCCCC1=C1Sc2nc3ccc(S(=O)(=O)N4CCCC4)cc3nc2S1` gave a viability of 8.2% (MTT; 100 µM; 24 h).
With `COc1cc2c(cc1OS(N)(=O)=O)CCN(Cc1cccc(NC(C)=O)c1)C2` the GI50 was > 100 µM (WST-1; 96 h).
The IC50 of `Clc1ccc(Cn2c(-c3ccc(Cl)cc3)nc3ccccc32)cc1` is reported as 7.48 µM (MTT).
`COc1cc(OC)c(CN2CCc3cc(OS(N)(=O)=O)c(OC)cc3C2)c(OC)c1` gave a GI50 of > 100 µM (WST-1; 96 h).
With `COc1ccc(-c2nc3ccc(C)cc3[nH]2)cc1OC` the IC50 was 52.6 µM (MTT; 48 h).
With `COc1cc2c(cc1OS(N)(=O)=O)CCN(Cc1cccc(OC(F)(F)F)c1)C2` the GI50 was 2.29 µM (WST-1; 96 h).
With `C[C@]12CC[C@@H]3c4ccc(O)cc4CC[C@H]3[C@@H]1CC[C@@H]2O` the EC50 was 35.8 µM (ATP luminescence; 72 h).
The GI50 of `COc1cc2c(cc1OS(N)(=O)=O)CCN(Cc1cccc(C(C)=O)c1)C2` is reported as 0.983 µM (WST-1; 96 h).
`CCOc1cc(CN2CCc3cc(O)c(OC)cc3C2)cc(OCC)c1OCC` has a GI50 of > 100 µM (WST-1; 96 h).
